Assay results reported in ChEMBL document CHEMBL1132380, “Drug delivery systems employing 1,4- or 1,6-elimination: poly(ethylene glycol) prodrugs of amine-containing compounds” (J Med Chem, 1999).

Key:
[1] = test system: Mus musculus; test: T/C of median tumor volumes when 3 mg/kg/dose of compound was given to BALB/c mice bearing sc M109 on days 3 and 6 (iv) after inoculation (control ~2000 mm**3); type: functional
In short: (§1)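 Female balb/c mice (20–25 g) given about 5×10^5 M109 cells sc in the left flank on day 0. M109 grown in EMEM with 10% FBS. Dosing is 3 mg/kg/dose of active DNR, ip on days 1 and 4 or iv on days 3 and 6. Groups of 6 include untreated controls. Median tumor volumes compared when control median reached about 2000 mm³.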

[2] = Half-life in rat plasma; type: ADME
In short: (§2)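 Release of free drug and hydrolysis of PEG conjugate followed in PBS (pH 7.4) or fresh rat plasma at 37 °C. Half-life derived from these rates. Run in duplicate; SD ±10%.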

[3] = test system: Mus musculus; test: T/C of median tumor volumes when 3 mg/kg/dose of compound was given to BALB/c mice bearing sc M109 on days 1 and 4 (ip) after inoculation (control ~2000 mm**3); type: functional; conditions: route intraperitoneal; in short: as §1
[4] = Half-life in buffer at pH 7.4; type: ADME; in short: as §2
[5] = test system: P388; test: Compound was evaluated for cytotoxicity against P388 leukemia cell line.; type: functional, cell-based; conditions: Mus musculus
[6] = test system: Mus musculus; test: Effect of 3 mg/kg/dose of compound given iv q4d x 3 against sc human ovarian tumor (SK-OV3) in mice expressed as % tumor volume change from initial by day 30; type: functional
In short: (§3)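 Female nu/nu mice (18–24 g) given 1×10^6 SKOV3 cells sc in the left flank in 0.1 mL medium. SKOV3 grown in McCoy's 5a with 15% FBS. Dosing starts at about 70 mm³ mean tumor volume (day 1), with 3 mg/kg/dose DNR content iv on days 1, 5 and 9. n = 5/group against untreated controls. Mean volumes compared at day 30; median volumes compared when control median reached about 1000 mm³.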

[7] = test system: Mus musculus; test: Effect of 3 mg/kg/dose of compound given iv q4d x 3 against sc human ovarian tumor (SK-OV3) in mice expressed as treated/ control mean tumor volume on day 30; type: functional; in short: as §3
[8] = test system: Mus musculus; test: Effect of 3 mg/kg/dose of compound given iv q4d x 3 against sc human ovarian tumor (SK-OV3) in mice expressed as treated/ control ( 1000 mm**3) median tumor volume on day 30; type: functional; in short: as §3
[9] = test system: Mus musculus; test: Effect of 3 mg/kg/dose of compound given iv q4d x 3 against sc human ovarian tumor (SK-OV3) in mice expressed as Mean tumor volume by day 30; type: functional; in short: as §3
[10] = test system: Mus musculus; test: Toxicity at a dose of 830 mg/kg against M109 tumors conducted in female BALB/c mice; type: functional

Compound | T/C [1] [%] | half-life [2] [h] | T/C [3] [%] | half-life [4] [h] | IC50 [5] [nM] | Tumor growth [6] [%] | T/C [7] [%] | T/C [8] [%] | Mean tumor volume [9] | Toxicity (deaths) [10] [%]
COc1cccc2c1C(=O)c1c(O)c3c(c(O)c1C2=O)C[C@@](O)(C(=O)CNC(=O)OCc1cc(C)c(OC(=O)OCCOCCOCCO)c(C)c1)C[C@@H]3OC1CC(N)C(O)C(C)O1 (stereo not given in full) | 74.4 | 2.9 | 90.3 | > 48 | 179 |  |  |  |  | 
COc1cccc2c1C(=O)c1c(O)c3c(c(O)c1C2=O)C[C@@](O)(C(=O)CNC(=O)OCc1ccc(NC(=O)OCCOCCOCCO)cc1)C[C@@H]3OC1CC(N)C(O)C(C)O1 (stereo not given in full) | 129 | > 24 | 75.3 | > 48 | 415 | 400 | 21 | 41 | 272 | 
COc1cc(COC(=O)NCC(=O)[C@]2(O)Cc3c(O)c4c(c(O)c3[C@@H](OC3CC(N)C(O)C(C)O3)C2)C(=O)c2c(OC)cccc2C4=O)cc(OC)c1OC(=O)CCOCCOCCO (stereo not given in full) | 48.2 | 1 | 68.6 | > 48 | 27 |  |  |  |  | 
COc1cccc2c1C(=O)c1c(O)c3c(c(O)c1C2=O)C[C@@](O)(C(=O)CNC(=O)OCc1ccc(OC(=O)CCOCCOCCO)cc1)C[C@@H]3OC1CC(N)C(O)C(C)O1 (stereo not given in full) |  | 0.4 | 92.8 | > 24 | 8 |  |  |  |  | 
Cc1cc(COC(=O)NC(C)C)cc(C)c1OC(=O)CCOCCOCCO |  |  |  |  |  |  |  |  |  | 0
COc1cccc2c1C(=O)c1c(O)c3c(c(O)c1C2=O)C[C@@](O)(C(=O)CNC(=O)OCc1cc(C)c(OC(=O)CCOCCOCCO)c(C)c1)C[C@@H]3OC1CC(N)C(O)C(C)O1 (stereo not given in full) | 67.9 | 1.9 | 90.3 | > 48 | 55 |  |  |  |  | 
COc1cccc2c1C(=O)c1c(O)c3c(c(O)c1C2=O)C[C@@](O)(C(=O)CNC(=O)OCc1ccccc1OC(=O)NCCOCCOCCO)C[C@@H]3OC1CC(N)C(O)C(C)O1 (stereo not given in full) | 68.7 | 3 | 91.3 | > 48 | 35 |  |  |  |  | 
COc1cccc2c1C(=O)c1c(O)c3c(c(O)c1C2=O)C[C@@](O)(C(=O)CNC(=O)OCc1ccc(OC(=O)C(C)(C)NC(=O)CCOCCOCCO)cc1)C[C@@H]3OC1CC(N)C(O)C(C)O1 (stereo not given in full) |  | 1.3 | 87.6 | > 48 | 18 |  |  |  |  | 
COc1cc(COC(=O)NC(CC(C)C)C(=O)OC(C)(C)C)cc(OC)c1OC(=O)CCOCCOCCO (stereo not given) |  |  |  |  |  |  |  |  |  | 0
COc1cccc2c1C(=O)c1c(O)c3c(c(O)c1C2=O)C[C@@](O)(C(=O)CNC(=O)OCc1ccc(OC(=O)NCCOCCOCCO)cc1)C[C@@H]3OC1CC(N)C(O)C(C)O1 (stereo not given in full) | 64.6 | 4 | 84.1 | > 48 | 15 | 86 | 12 | 11 | 154 | 
COc1cccc2c1C(=O)c1c(O)c3c(c(O)c1C2=O)C[C@@](O)(C(C)=O)C[C@@H]3O[C@H]1C[C@H](N)[C@H](O)[C@H](C)O1 [DAUNORUBICIN] | 117 |  | 44.8 |  | 3 | 1226 | 92 | 54 | 1154 | 
COc1cccc2c1C(=O)c1c(O)c3c(c(O)c1C2=O)C[C@@](O)(C(=O)CNC(=O)OCc1ccccc1NC(=O)OCCOCCOCCO)C[C@@H]3OC1CC(N)C(O)C(C)O1 (stereo not given in full) | 117 | > 24 | 112.2 | > 48 | 130 |  |  |  |  | 
COc1cccc2c1C(=O)c1c(O)c3c(c(O)c1C2=O)C[C@@](O)(C(=O)CNC(=O)OCc1ccc(NC(=O)CCOCCOCCO)cc1)C[C@@H]3OC1CC(N)C(O)C(C)O1 (stereo not given in full) |  | > 24 | 122.7 | > 48 | 457 |  |  |  |  | 
Cc1cc(COC(=O)NC(C)C)cc(C)c1NC(=O)OCCOCCOCCO |  |  |  |  |  |  |  |  |  | 0
